{"source": "ChEMBL document CHEMBL1143981", "about": "“Exploring the potential of 3'-O-carboxy esters of thymidine as inhibitors of ribonuclease A and angiogenin” (Bioorg Med Chem, 2008)", "key": {"[1]": {"target": "Ribonuclease pancreatic", "test": "Activity at RNase A", "in_short": "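Spectrophotometric kinetics with 2',3'-cCMP substrate in oligo(vinylsulfonic acid)-free 0.1 M Mes–NaOH, pH 6.0, with 0.1 M NaCl. RNase A was at 10 µM. Substrate ranged 0.14–0.28 mM with inhibitor 0–6.7 µM, or 0.13–0.25 mM with inhibitor 0–62 µM, depending on compound. Inhibition constants came from initial velocities via Eadie–Hofstee plots (V vs V/[S]), using the slopes.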"}, "[2]": {"test": "Inhibition of RNase A by precipitation assay", "in_short": "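Yeast tRNA substrate (0.1 mg) in 0.1 M Tris–HCl, pH 7.5, with 5 mM EDTA and 10 µg HSA, 50 µl final. Enzyme (0.2 µM solution) was preincubated with inhibitor (225 µM solution) before addition. Reaction ran at 37 °C for 30 min. It was quenched with ice-cold 1.14 N perchloric acid containing 6 mM uranyl acetate, held on ice 30 min, then centrifuged at 4 °C.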"}, "[3]": {"target": "T1, Ribonuclease pancreatic (Homo sapiens) (UniProt P07998)", "T1 sequence (whole entry)": "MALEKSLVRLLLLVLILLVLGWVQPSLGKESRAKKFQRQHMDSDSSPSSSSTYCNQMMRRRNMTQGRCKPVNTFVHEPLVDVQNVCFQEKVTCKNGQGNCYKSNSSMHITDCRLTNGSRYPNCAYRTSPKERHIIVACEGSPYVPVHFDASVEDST", "test": "Inhibition of RNase A assessed as tRNA degradation by agarose-gel based assay", "in_short": "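RNase A (0.66 µM solution) was preincubated 6 h with 1.5 mM inhibitor solution, 50 µl total. An aliquot was then mixed with yeast tRNA (5.0 mg/ml, freshly dissolved in RNase-free water) for 30 min. Samples ran on 1.1% agarose, and undegraded tRNA was visualized by ethidium bromide staining under UV.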"}}, "note": "Active and inactive are the calls of the source. The calls are words filed in the database; no cut-off is given here."}
{"smiles": "Cc1cn([C@H]2C[C@H](OP(=O)(O)O)[C@@H](CO)O2)c(=O)[nH]c1=O", "values": [{"measurement": "Ki", "setting": "[1]", "value": 13.2, "unit": "µM"}, {"measurement": "IC50", "setting": "[2]", "value": 167, "unit": "µM"}]}
{"smiles": "CC(=O)O[C@H]1C[C@H](n2cc(C)c(=O)[nH]c2=O)O[C@@H]1CO", "values": [{"measurement": "Activity", "setting": "[3]", "value": "Active"}, {"measurement": "Ki", "setting": "[1]", "value": 42, "unit": "µM"}, {"measurement": "IC50", "setting": "[2]", "value": 197, "unit": "µM"}]}
{"smiles": "Nc1ccn([C@@H]2O[C@H](CO)[C@@H](OP(=O)(O)O)[C@H]2O)c(=O)n1", "values": [{"measurement": "Activity", "setting": "[3]", "value": "Active"}, {"measurement": "Ki", "setting": "[1]", "value": 103, "unit": "µM"}, {"measurement": "IC50", "setting": "[2]", "value": 312, "unit": "µM"}]}
{"smiles": "Cc1cn([C@H]2C[C@H](OC(=O)c3ccccc3)[C@@H](CO)O2)c(=O)[nH]c1=O", "values": [{"measurement": "Activity", "setting": "[3]", "value": "Active"}, {"measurement": "Ki", "setting": "[1]", "value": 95, "unit": "µM"}, {"measurement": "IC50", "setting": "[2]", "value": 341, "unit": "µM"}]}
